OX1R antag-1: OX1R (HCRTR1) antagonists, primary screen, fluorescence, CHO/OX1R cells, Fluo-8 calcium, orexin A | AID 434989, 2010 | Fluo-8 calcium fluorescence | inhibition, % at 5 µM | 330,000 tested, 0.43% active;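 active means inhibition above its plate's threshold, mean inhibition of all tested compounds on the plate plus 3 SD, cut at about 37% in these data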
Target sequence (O43613 whole entry, looked up): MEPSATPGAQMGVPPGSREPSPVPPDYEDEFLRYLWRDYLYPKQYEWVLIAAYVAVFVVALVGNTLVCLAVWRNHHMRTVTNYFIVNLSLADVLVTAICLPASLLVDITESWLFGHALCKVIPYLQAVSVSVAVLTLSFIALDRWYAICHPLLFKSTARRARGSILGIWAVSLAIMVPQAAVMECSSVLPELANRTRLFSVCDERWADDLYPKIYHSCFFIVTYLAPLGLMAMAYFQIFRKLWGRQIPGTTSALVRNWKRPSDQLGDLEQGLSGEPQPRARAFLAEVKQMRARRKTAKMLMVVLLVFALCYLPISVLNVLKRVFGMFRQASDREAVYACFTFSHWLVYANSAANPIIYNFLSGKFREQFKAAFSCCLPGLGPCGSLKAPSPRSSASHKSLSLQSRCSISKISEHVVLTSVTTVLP
TAAR1 antag: human TAAR1 antagonists, primary screen, Fluo-8 calcium fluorescence, CHO RD-HGA16 cells | Trace amine-associated receptor 1 (Homo sapiens), Q96RJ0 | antagonist | inhibition, % at 3 µM | 360,000 tested, 1.5% active;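 active means inhibition above a per-plate cutoff, the mean inhibition of test compounds on that plate plus 3 SD, cut at about 49% in these data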
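Test system: RD-HGA16 CHO cells with stable hTAAR1 and Gα16 / Probe or stimulus: EC80 β-phenethylamine stimulus / Times: seeding 17-24 h prior, 75-min 37 °C, 30-min RT dye loading / Detection: Fluo-8 calcium-sensitive fluorescence / Read-out basis: % inhibition scaled between DMSO and EC80 PEA controls / Repeats: singlicate, one well per test compound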
TAAR1 ag: human TAAR1 agonists, primary screen, Fluo-8 calcium fluorescence, CHO RD-HGA16 cells; Trace amine-associated receptor 1 (Homo sapiens), Q96RJ0; vehicle wells 0%, saturating PEA agonist 100%; activation, % at 3 µM; 360,000 tested, 0.99% active; AID 624467, 2012;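 active means activation above the mean activation of all test compounds in the run plus 3 SD, cut at about 38% in these data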
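Repeats: no replicates (n 1) | Material: CHO-derived RD-HGA16 cells with stable Gα16 and human TAAR1 | Technique: Kinetic Fluo-8 calcium fluorescence | Schedule: 17-24 h seeding, 75 min 37 °C dye, 30 min RT | Evaluation: % activation from peak over basal fluorescence ratio, DMSO-to-PEA scaled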
CHO parental Ca: ATP-evoked calcium signal inhibitors, parental CHO, primary screen, counter-screen for OX1R antagonist project, cell-based, fluorescence, Fluo-8 calcium dye; parental CHO-K1, ATP-induced calcium, Fluo-8 fluorescence; inhibition, % at 5.6 µM; 330,000 tested, 0.63% active; AID 463079, 2010;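 active means inhibition above that plate's mean sample inhibition plus 3 SD, cut at about 26% in these data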
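Measured by: calcium-sensitive Fluo-8 fluorescence / Test system: CHO parental line / Controls: ATP-challenged DMSO wells low, unchallenged DMSO wells high / Measure: % inhibition / Compound: single nominal dose of 5.6 µM per compound / Replicates: single well per compound, no replicates / Reagent: ATP as calcium-mobilizing challenge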
GPR7 antag: GPR7 receptor antagonists, primary screen, cell-based, fluorescence, single concentration. Neuropeptides B/W receptor type 1 (Homo sapiens), P48145. GPR7-expressing cells, fluorescence antagonist assay. inhibition, % at 4.4 µM. 290,000 tested, 1.1% active; in the data active means inhibition above about 16%, passing the limit was not always enough;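 further: cells stimulated with the agonist NPW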
Target sequence (P48145 whole entry, looked up): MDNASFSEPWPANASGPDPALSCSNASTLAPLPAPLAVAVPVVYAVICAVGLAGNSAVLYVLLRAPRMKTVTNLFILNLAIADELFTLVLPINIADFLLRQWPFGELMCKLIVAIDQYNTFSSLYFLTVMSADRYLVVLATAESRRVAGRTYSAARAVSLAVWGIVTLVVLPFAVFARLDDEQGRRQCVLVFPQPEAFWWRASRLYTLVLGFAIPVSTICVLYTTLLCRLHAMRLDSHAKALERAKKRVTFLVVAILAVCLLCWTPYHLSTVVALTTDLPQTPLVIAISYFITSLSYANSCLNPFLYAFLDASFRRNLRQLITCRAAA
OX1R antag-2: antagonists of human orexin 1 receptor (OX1R). 330,000 tested, 1.8% active. Orexin/Hypocretin receptor type 1 (Homo sapiens), O43613. OX1R-expressing cells, FRET antagonist read-out. inhibition, % at 6.6 µM; in the data active means inhibition mostly above about 38%, no sharp cut-off; inactive means mostly below about 40%
nonsel antag count: nonselective antagonists in TAAR1 counter-screen cells, counter-screen for hTAAR1 antagonist project, cell-based, fluorescence, calcium | shares compounds with TAAR1 antag | inhibition, % at 3 µM | counterscreen cell line, antagonist mode | 2,400 tested, 77% active; in the data active means inhibition above about 22%;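 further: CHO-Ga16 host cells stimulated with ATP at an EC80 level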
TAAR1 ant conf: human TAAR1 antagonists, retest of hits, confirmation, cell-based, fluorescence. shares compounds with TAAR1 antag. TAAR1-expressing cells, fluorescence antagonist read-out. inhibition, % at 3 µM. 2,400 tested, 40% active; in the data active means inhibition above about 49%;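 further: CHO-Ga16 host cells challenged with agonist PEA near its EC80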
Ga16 nonsel ag: calcium activation in Ga16-expressing cells, counter-screen for TAAR1 antagonist project, cell-based, fluorescence; 2,400 tested, 18% active; AID 651953, 2012; agonist counterscreen; shares compounds with TAAR1 antag; activation, % at 3 µM; in the data active means activation above about 12%
TAAR1 ag count: TAAR1 activation by candidate antagonists – cell-based, fluorescence, counter-screen for TAAR1 antagonist project; shares compounds with TAAR1 antag; hTAAR1 cell line, agonist mode; activation, % at 3 µM; 2,400 tested, 2% active; AID 651955, 2012; in the data active means activation above about 37%;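 further: CHO cells stably expressing TAAR1 with calcium dye readout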
A number is an active result; – = inactive; · = not tested or not shown. The list is not random: actives were taken first. Their share in the collection is about 4.5%.

SMILES | OX1R antag-1 | TAAR1 antag | TAAR1 ag | CHO parental Ca | GPR7 antag | OX1R antag-2 | nonsel antag count | TAAR1 ant conf | Ga16 nonsel ag | TAAR1 ag count
COc1ccc(-c2ccc(SCC(=O)Nc3cccc(C(C)=O)c3)nn2)cc1OC | – | 53 | – | – | – | – | 24 | – | – | –
O=C(COC(=O)c1cccc(S(=O)(=O)NCc2ccccc2)c1)c1ccc2c(c1)OCCO2 | – | 63 | – | – | – | – | 35 | 49 | – | –
C=C(C)COc1ccc(-c2[nH]ncc2-c2ccccc2)c(O)c1 | – | 60.1 | – | – | – | – | – | – | – | –
CCC1CN(C(=O)N2CCC(C(=O)NCc3ccco3)CC2)c2cc(C)ccc2O1 (stereo not drawn) | – | 50 | – | – | – | – | 28 | 49 | – | –
O=C(Cn1cc(C(=O)c2cccs2)c2ccccc21)NCc1ccc2c(c1)OCO2 | – | – | – | – | – | – | · | · | · | ·
O=C(c1ccccc1)c1ccc2nc(-c3ccc(NC(=O)c4ccccc4F)cc3)[nH]c2c1 | – | 59 | – | – | – | – | 29 | 59 | – | –
Cc1ccc(NC(=O)Cn2nc(C(=O)O)c3ccccc3c2=O)cc1S(=O)(=O)N1CCCCCC1 | · | 102 | – | · | · | · | 36 | – | – | –
Cc1c(C(=O)N(Cc2ccccc2)C(C)C)oc2ccc(S(=O)(=O)N3CCOCC3)cc12 | – | 80 | – | – | – | – | 33 | 61 | 13 | –
C=CCN1C(=O)CSc2ccc(C(=O)NCCC3=CCCCC3)cc21 | – | 55 | – | – | – | – | 38 | 50 | 14 | –
CCOc1ccc(C(=O)CCC(=O)N2CCN(S(=O)(=O)c3cccc(F)c3)CC2)cc1 | – | 69.9 | – | – | · | – | – | – | – | –
C/C(=N\NC(=O)c1ccncc1)c1cccc(NC(=O)c2ccc(C(C)(C)C)cc2)c1 | – | 76 | – | – | – | – | 37 | 54 | – | –
CN1OC[C@@H]2CN(C(=O)CCc3ccccc3)[C@H](c3ccc(-n4ccnc4)cc3)C[C@@H]21 | · | – | – | · | · | · | · | · | · | ·
COc1ccccc1N1CCN(C(=O)CN(C)S(=O)(=O)c2ccc(C)cc2)CC1 | · | – | – | · | · | · | · | · | · | ·
COc1ccc(NC(=O)C2(C)CCN2Cc2cccc(OC)c2F)cc1OC (stereo not drawn) | · | – | – | · | · | · | · | · | · | ·
CC(NC(=O)/C(C#N)=C/c1ccc(OCC(=O)O)cc1)c1ccccc1 (stereo not drawn) | – | – | – | – | – | – | · | · | · | ·
COC(=O)C1=C(C)N(Cc2ccc(C(F)(F)F)cc2)C(=NCc2ccc(C(F)(F)F)cc2)NC1c1cccc(F)c1 (stereo not drawn) | · | – | – | · | · | · | · | · | · | ·
COc1ccc(-n2nc(C(=O)NCC(=O)Nc3cc(OC)c(OC)c(OC)c3)c3ccccc3c2=O)cc1 | – | 58 | – | – | – | – | 28 | 51 | – | –
CN(Cc1nccn1C)C(=O)c1cc(COc2ccc3ncccc3c2)on1 | – | – | – | – | – | – | · | · | · | ·
CC(C)(C)N(Cc1ccccc1)C(=O)COC(=O)CSc1ccc([N+](=O)[O-])cc1 | – | 67 | – | – | · | – | 31 | – | – | –
O=S(=O)(c1ccccc1Br)N(Cc1ccccc1)CC(O)COCc1ccccc1 (stereo not drawn) | – | 59 | – | – | · | 36 | – | – | – | –
COCCNC(=O)c1cc2ncc(Br)cn2n1 | – | – | – | – | – | – | · | · | · | ·
O=C(CC[C@H]1O[C@@H](n2ccc(=O)[nH]c2=O)[C@H](O)[C@@H]1O)N[C@H](Cc1ccccc1)C(=O)NCC1CCCO1 (stereo partly drawn) | · | – | – | · | · | · | · | · | · | ·
Cc1nc(-c2cccc(NC(=O)c3ccc(Cl)c(S(=O)(=O)N4CCCC4)c3)c2)cs1 | · | 62 | – | · | · | · | 26 | – | – | –
Cc1ccc(C)c(Nc2cc(C(=O)NCc3cccnc3)c3ccccc3n2)c1 | – | 50 | – | – | – | – | 22 | – | – | –
CC(=O)Nc1ccc(CN2C(=O)C(CCc3ccccc3)ON=C2c2cnccn2)cc1 (stereo not drawn) | · | 76.2 | – | · | · | · | 29.1 | 54.3 | – | –
SMILES | OX1R antag-1 | TAAR1 antag | TAAR1 ag | CHO parental Ca | GPR7 antag | OX1R antag-2 | nonsel antag count | TAAR1 ant conf | Ga16 nonsel ag | TAAR1 ag count
CCC1(c2ccc(F)cc2)NC(=O)N(CC(=O)N2c3ccccc3NC(=O)CC2C)C1=O (stereo not drawn) | – | – | – | – | · | – | · | · | · | ·
COc1ccc(/C=C2\CN(Cc3ccccc3)C/C(=C\c3ccc(OC)c(O)c3)C2=O)cc1O | – | 71 | – | – | – | – | 29 | 51 | – | –
O=C(c1ccc(CS(=O)Cc2ccccc2Cl)o1)N1CCN(c2ccccn2)CC1 (stereo not drawn) | – | 48.7 | – | – | – | – | – | – | – | –
CCN=c1sc(C(=O)NCCc2ccccc2)cc(=O)n1CC | – | 55 | – | – | – | – | 31 | 53 | – | –
Cc1cc2c(c(C)c1Br)C(c1ccc3c(c1)OCO3)CC(=O)O2 (stereo not drawn) | – | – | – | – | · | – | · | · | · | ·
Cc1cc(C)nc(NC(=NCCc2c[nH]c3ccccc23)NC(=O)c2ccco2)n1 | – | 68 | – | – | – | – | 28 | 53 | – | –
COc1ccc(NS(=O)(=O)c2cc(NC(=O)c3nn(C)c(=O)c4ccccc34)ccc2OC)cc1 | – | – | – | – | – | – | · | · | · | ·
N=c1n(CCN2CCCCC2)c2ccccc2n1CC(=O)c1cccc([N+](=O)[O-])c1 | – | – | – | – | – | – | · | · | · | ·
CCN(CC(=O)Nc1ccc(NC(C)=O)cc1)C(=O)c1oc2c(ccc3ccccc32)c1C | – | 64.2 | – | – | · | – | 38.8 | 61.3 | 18.1 | –
CCOc1ccc(NC(=O)C2CC(=O)N(CC)C(=Nc3ccc4c(c3)OCO4)S2)cc1 (stereo not drawn) | – | – | – | – | – | – | · | · | · | ·
C=CCOC(=O)C1=C(C)NC(SCC(=O)Nc2nccs2)=C(C#N)C1c1cccs1 (stereo not drawn) | – | 52.8 | – | – | – | – | – | – | – | –
O=C(NCc1nc2ccccc2[nH]1)c1ccc(Cl)c(S(=O)(=O)N2CCCC2)c1 | – | – | – | – | – | – | · | · | · | ·
